Measured values published in ChEMBL document CHEMBL2331220, “Benzimidazole clubbed with triazolo-thiadiazoles and triazolo-thiadiazines: new anticancer agents” (2013).

Columns and labels:
Format in all cases: functional
[1] = tested on: MDA-MB-468; assay: Cytotoxicity against human MDA-MB-468 cells after 48 hrs by SRB assay; conditions: MDA-MB-468, 48 h
Procedure, shortened: (§1)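 NCI 60-line five-dose screen. Cells were preincubated 24 h at 37 °C under 5% CO2 and 100% humidity, and time-zero plates were TCA-fixed when compound was added. Five 10-fold concentrations (0.01–100) were tested for 48 h. Cells were fixed with cold TCA (final 10%, 60 min, 4 °C), stained with 0.4% SRB for 10 min, and read at 515 nm. GI50, TGI and LC50 came from growth-percentage formulas, with out-of-range values given as > or <.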

[2] = tested on: TK-10; assay: Cytotoxicity against human TK10 cells after 48 hrs by SRB assay; conditions: TK-10, 48 h
Procedure, shortened: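 NCI 60-line five-dose screen: cells plated, held 24 h at 37 °C, 5% CO₂ before treatment, with a TCA-fixed time-zero plate. Five final concentrations (0.01–100 µM, 10-fold dilutions) for 48 h. Cells fixed with cold TCA (10% final) and stained with 0.4% SRB in 1% acetic acid. Dye dissolved in 10 mM Tris and read at 515 nm. GI₅₀, TGI and LC₅₀ taken from percent-growth curves.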

[3] = tested on: Malme-3M; assay: Cytotoxicity against human MALME-3M cells after 48 hrs by SRB assay; procedure, shortened: as §1
[4] = tested on: M14; assay: Cytotoxicity against human M14 cells after 48 hrs by SRB assay; conditions: M14, 48 h; procedure, shortened: as §1
[5] = tested on: NCI-H23; assay: Cytotoxicity against human NCI-H23 cells after 48 hrs by SRB assay; conditions: NCI-H23, 48 h; procedure, shortened: as §1
[6] = tested on: HOP-62; assay: Cytotoxicity against human HOP62 cells after 48 hrs by SRB assay; conditions: HOP-62, 48 h; procedure, shortened: as §1

For `O=C(CCc1nnc2sc(-c3ccc(Cl)cc3Cl)nn12)c1nc2ccccc2[nH]1`, the GI50 ([1]; read-out: GI50) was 699 nM, the LC50 ([1]; read-out: LC50) was 5.41 µM and the TGI ([1]; read-out: TGI) was 2150 nM. The GI50 ([1]; read-out: pGI50 (converted)) was 692 nM, the LC50 ([1]; read-out: pLC50 (converted)) was 5.37 µM and the TGI ([1]; read-out: pTGI (converted)) was 2140 nM. It also gave a GI50 ([2]; read-out: GI50) of 2010 nM, an LC50 ([2]; read-out: LC50) of 6.3 µM and a TGI ([2]; read-out: TGI) of 3.55 µM. For the same molecule, the GI50 ([2]; read-out: pGI50 (converted)) was 2000 nM, the LC50 ([2]; read-out: pLC50 (converted)) was 6.31 µM and the TGI ([2]; read-out: pTGI (converted)) was 3.55 µM. It also gave a GI50 ([3]; read-out: GI50) of 762 nM, a TGI ([3]; read-out: TGI) of 2940 nM and a GI50 ([3]; read-out: pGI50 (converted)) of 759 nM. For the same molecule, the TGI ([3]; read-out: pTGI (converted)) was 2950 nM, the GI50 ([4]; read-out: GI50) was 596 nM and the TGI ([4]; read-out: TGI) was 2450 nM. For the same molecule, the GI50 ([4]; read-out: pGI50 (converted)) was 603 nM, the TGI ([4]; read-out: pTGI (converted)) was 2450 nM and the GI50 ([5]; read-out: GI50) was 719 nM. The TGI ([5]; read-out: TGI) was 2480 nM, the GI50 ([5]; read-out: pGI50 (converted)) was 724 nM and the TGI ([5]; read-out: pTGI (converted)) was 2450 nM. The GI50 ([6]; read-out: GI50) was 576 nM, the CC50 ([6]; read-out: LC50 (the source's name)) was 6.16 µM and the TGI ([6]; read-out: TGI) was 2120 nM. It also gave a GI50 ([6]; read-out: pGI50 (converted)) of 575 nM, a CC50 ([6]; read-out: pLC50 (the source's name) (converted)) of 6.17 µM and a TGI ([6]; read-out: pTGI (converted)) of 2140 nM.
